Measured values published in ChEMBL document CHEMBL1144150, “A new biflavonoid from Calophyllum panciflorum with antitumor-promoting activity” (J Nat Prod, 1999).

Assays:
Format in all cases: cell-based
Raji [1] = assay: Antitumor-promoting activity assessed as TPA-induced EBV-early antigen activation in human Raji cells at 32 nmol after 48 hrs relative to TPA; conditions: human gammaherpesvirus 4
Method in brief: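 Raji cells (EBV genome-carrying lymphoblastoid, nonproducer) in RPMI 1640 with 10% FBS, 1×10⁶/mL, given 4 mM n-butyric acid plus 32 pmol TPA (20 ng/mL) and test compound; 37 °C, CO₂, 48 h. EA-positive cells scored by indirect immunofluorescence using NPC patient sera, ≥500 cells counted, three repeats. Expressed as % of butyric acid+TPA control (100%), mean ± S.D.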

[2] = Cytotoxicity against human Raji cells assessed as cell viability at 0.32 nmol by trypan blue staining; conditions: read-out: Activity
Raji [3] = assay: Antitumor-promoting activity assessed as TPA-induced EBV-early antigen activation in human Raji cells at 0.32 nmol after 48 hrs relative to TPA; conditions: human gammaherpesvirus 4
[4] = Cytotoxicity against human Raji cells assessed as cell viability at 16 nmol by trypan blue staining; conditions: read-out: Activity
[5] = Cytotoxicity against human Raji cells assessed as cell viability at 3.2 nmol by trypan blue staining; conditions: read-out: Activity
Raji [6] = assay: Antitumor-promoting activity assessed as TPA-induced EBV-early antigen activation in human Raji cells at 16 nmol after 48 hrs relative to TPA; conditions: human gammaherpesvirus 4
Raji [7] = assay: Antitumor-promoting activity assessed as TPA-induced EBV-early antigen activation in human Raji cells at 3.2 nmol after 48 hrs relative to TPA; conditions: human gammaherpesvirus 4
[8] = Cytotoxicity against human Raji cells assessed as cell viability at 32 nmol by trypan blue staining; conditions: read-out: Activity

O=C1c2c(O)cc(O)cc2O[C@@H](c2ccc(O)cc2)[C@@H]1c1c(O)cc(O)c2c(=O)c(O)c(-c3ccc(O)c(O)c3)oc12 [PANCIBIFLAVONOL]
Activity (Raji [1]): 22.1% | viability at 0.32 nmol [2]: > 80% | Activity (Raji [3]): 94.4% | viability at 16 nmol [4]: > 80% | viability at 3.2 nmol [5]: > 80% | Activity (Raji [6]): 50.2% | Activity (Raji [7]): 75% | viability at 32 nmol [8]: 70%

O=C1c2c(O)cc(O)cc2O[C@H](c2ccc(O)cc2)[C@H]1c1c(O)cc(O)c2c(=O)cc(-c3ccc(O)c(O)c3)oc12 [MORELLOFLAVONE]
viability at 0.32 nmol [2]: > 80% | Activity (Raji [3]): 91.2% | viability at 16 nmol [4]: > 80% | viability at 3.2 nmol [5]: > 80% | Activity (Raji [6]): 40.1% | Activity (Raji [7]): 72.6% | viability at 32 nmol [8]: 70%

O=C1c2c(O)cc(O)cc2O[C@H](c2ccc(O)cc2)[C@H]1c1c(O)cc(O)c2c1O[C@H](c1ccc(O)c(O)c1)[C@@H](O)C2=O
Activity (Raji [1]): 28.7% | viability at 0.32 nmol [2]: > 80% | Activity (Raji [3]): 100% | viability at 16 nmol [4]: > 80% | viability at 3.2 nmol [5]: > 80% | Activity (Raji [6]): 63.9% | Activity (Raji [7]): 90.3% | viability at 32 nmol [8]: 70%

O=C1C[C@@H](c2ccc(O)cc2)Oc2c1c(O)cc(O)c2[C@H]1C(=O)c2c(O)cc(O)cc2O[C@@H]1c1ccc(O)cc1
Activity (Raji [1]): 19.4% | viability at 0.32 nmol [2]: > 80% | Activity (Raji [3]): 100% | viability at 16 nmol [4]: > 80% | viability at 3.2 nmol [5]: > 80% | Activity (Raji [6]): 48.2% | Activity (Raji [7]): 82.9% | viability at 32 nmol [8]: 70%

O=C1C[C@@H](c2ccc(O)c(O)c2)Oc2c1c(O)cc(O)c2[C@H]1C(=O)c2c(O)cc(O)cc2O[C@@H]1c1ccc(O)cc1
viability at 0.32 nmol [2]: > 80% | Activity (Raji [3]): 90.6% | viability at 16 nmol [4]: > 80% | viability at 3.2 nmol [5]: > 80% | Activity (Raji [6]): 42.5% | Activity (Raji [7]): 71.3% | viability at 32 nmol [8]: 70%

O=C1c2c(O)cc(O)cc2O[C@@H](c2ccc(O)cc2)[C@@H]1c1c(O)cc(O)c2c(=O)c(O)c(-c3ccc(O)cc3)oc12 [GARCINIANIN]
viability at 0.32 nmol [2]: > 80% | Activity (Raji [3]): 89.4% | viability at 16 nmol [4]: > 80% | viability at 3.2 nmol [5]: > 80% | Activity (Raji [6]): 31.4% | Activity (Raji [7]): 69.2% | viability at 32 nmol [8]: 70%

O=C1c2c(O)cc(O)cc2O[C@H](c2ccc(O)cc2)[C@H]1c1c(O)cc(O)c2c1O[C@H](c1ccc(O)cc1)[C@@H](O)C2=O
Activity (Raji [1]): 25.3% | viability at 0.32 nmol [2]: > 80% | Activity (Raji [3]): 95.7% | viability at 16 nmol [4]: > 80% | viability at 3.2 nmol [5]: > 80% | Activity (Raji [6]): 61% | Activity (Raji [7]): 88.2% | viability at 32 nmol [8]: 70%
